Among the data in ChEMBL document CHEMBL1123928, “Inhibition of human sputum elastase by substituted 2-pyrones” (J Med Chem, 1987) are inhibitor concentration tested (near solubility limit), Ki and solubility values, retold here.

Broadly, the Ki is the equilibrium dissociation constant of an inhibitor or competing ligand from its target. A higher Ki goes with lower affinity. A word on the solubility: it is how much of the substance goes into solution per volume. High values mean much dissolved substance, low ones little dissolved substance.

Values after ≈ are worked out from the molar mass of the structure shown.

The subject of data set [1] is alpha-chymotrypsin. Kind of data set: (§1) Solubility against bovine alpha-chymotrypsin. The class given is ADME, Bos taurus. The note with it: cattle. A digest of the protocol:
(§2)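 Single-point screen run under the HSE assay conditions (0.1 M HEPES, 0.5 M NaCl, 14.8% Me2SO, pH 7.5, 37 °C). One inhibitor concentration near its solubility limit: 25, 10, 1000 or 200 μM depending on compound. One substrate concentration at 0.29 Km; porcine elastase Km 2600 μM. Each run at least twice; p-nitrophenol read at 400 nm.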

The target of data set [2] is pancreatic elastase (Sus scrofa, UniProt P00772+P08419). Kind of data set: Solubility against porcine pancreatic elastase. The class given is ADME, protein assay. The note with it: pig. A digest of the protocol: as §2
A short description of data set [3]: Evaluated for uncompetitive inhibition of the human sputum elastase (HSE). The method in brief:
(§3)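 HSE from sputum prepared in 50 mM NaOAc/0.45 M NaCl pH 5.5. Assay in 0.1 M HEPES, 0.5 M NaCl, 14.8% Me2SO, pH 7.5, 37 °C. Inhibitor at two or more concentrations (4–250 μM depending on compound). […] Ki from Hanes–Woolf plots with Dixon-type replots.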

The target of data set [4] is T1, trypsin (Serine protease 1) (Bos taurus, UniProt P00760).
T1 sequence (P00760 whole entry): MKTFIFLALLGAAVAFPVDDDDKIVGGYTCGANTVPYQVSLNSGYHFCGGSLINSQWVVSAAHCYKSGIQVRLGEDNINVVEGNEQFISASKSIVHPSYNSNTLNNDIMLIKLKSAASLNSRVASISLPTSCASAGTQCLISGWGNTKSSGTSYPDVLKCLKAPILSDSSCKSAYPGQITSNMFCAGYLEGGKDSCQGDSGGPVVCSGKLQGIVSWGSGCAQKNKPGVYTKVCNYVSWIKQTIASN
The data set is described as follows: Solubility against bovine trypsin. The note with it: cattle. The format is ADME. The method in brief:
as §2

Data set [5] has as its target T2, Neutrophil elastase (Homo sapiens, UniProt P08246).
T2 sequence (P08246 whole entry): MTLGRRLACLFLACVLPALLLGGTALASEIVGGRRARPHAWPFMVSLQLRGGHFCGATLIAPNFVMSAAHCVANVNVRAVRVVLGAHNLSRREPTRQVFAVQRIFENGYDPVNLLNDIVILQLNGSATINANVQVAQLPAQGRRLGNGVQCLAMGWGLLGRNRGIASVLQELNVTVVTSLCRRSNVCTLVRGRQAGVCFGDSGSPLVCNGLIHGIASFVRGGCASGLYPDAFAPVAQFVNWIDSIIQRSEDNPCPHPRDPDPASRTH
The data set is described as follows: (§4) Evaluated for inhibition of the human sputum elastase (HSE). The method in brief:
as §3

Data set [6] is described as follows: Evaluated for Non-competitive inhibition of the human sputum elastase (HSE). A digest of the protocol: as §3
Data set [7] in a line: Evaluated for inhibition of the human sputum elastase (HSE) at 1000 micro M; No activity.
A short description of data set [8]: as §4. The class given is functional. A digest of the protocol: as §3
For data set [9], the system named is alpha-chymotrypsin. The description is as §1. The format is ADME, organism-based, Bos taurus. The note with it: cattle. The method in brief: as §2

For the compound `CCCCCCCc1cc(OC)cc(=O)o1`, the inhibitor concentration tested (near solubility limit) in [1] and in [2] was 200 µM in each case. In data set [3], the inhibition constant (Ki) is 140 µM. For the same compound, the concentration in solution in data set [4] (solubility) came to 200 µM (≈ 44.9 µg/mL).

As for `CCCCCCCCCC(=O)c1c(O)cc(CCCCCCCCC)oc1=O`, the inhibitor concentration tested (near solubility limit) in data set [1] and in data set [2] was 25 µM throughout. The same compound yielded an inhibition constant (Ki) in data set [5] of 7.9 µM. Besides, the solubility in [4] worked out at 25 µM (≈ 9.81 µg/mL).

With `CCCCCCCCCC(=O)c1c(O)cc(C)oc1=O`, the inhibitor concentration tested (near solubility limit) in data set [1] and in [2] was 200 µM in each case. In addition, in data set [6], the inhibition constant (Ki) came to 250 µM. Also, the solubility in data set [4] turned out to be 200 µM (≈ 56.1 µg/mL).

As to `CCCCCC(=O)c1c(O)cc(C)oc1=O`, the inhibitor concentration tested (near solubility limit) in [1] and in data set [2] was 200 µM each time. Moreover, affinity in data set [6] was put at a Ki of 2000 µM. Further, the concentration in solution in data set [4] (solubility) was 200 µM (≈ 44.9 µg/mL).

As for `CCCCCCCCCCCC(=O)c1c(O)cc(C)oc1=O`, the inhibitor concentration tested (near solubility limit) in [1] and in [2] was 200 µM in each case. This compound gave a Ki in data set [6] of 54 µM. The same compound gave a solubility in data set [4] of 200 µM (≈ 61.7 µg/mL).

Take `CCCCCCCC(=O)c1c(O)cc(CCCCCCC)oc1=O`: the inhibitor concentration tested (near solubility limit) in [1] and in [2] was 25 µM in each case. In data set [5], the affinity, expressed as Ki, was 15 µM. For the same compound, the concentration in solution in [4] (solubility) came to 25 µM (≈ 8.41 µg/mL).

With `CCCCCCCCC(=O)c1c(O)cc(CCCCCCCC)oc1=O`, the inhibitor concentration tested (near solubility limit) in data set [1] and in data set [2] was 25 µM in each case. The Ki in data set [5] was 4.6 µM. The compound also registered a solubility in [4] of 25 µM (≈ 9.11 µg/mL).

Regarding `CCCCCCCCCc1cc(OC)cc(=O)o1`, the inhibitor concentration tested (near solubility limit) in [1] and in data set [2] was 200 µM in each case. This compound also showed a Ki in data set [3] of 130 µM. In data set [4], the concentration in solution (solubility) came to 200 µM (≈ 50.5 µg/mL).

As for `CCCCOC(=O)C(=O)/C=C1\C=C(OC)C=C(O)O1`, the inhibitor concentration tested (near solubility limit) in [1] and in data set [2] was 200 µM each time. Further, the inhibition constant Ki in data set [5] turned out to be 350 µM. The compound further yielded a solubility in data set [4] of 200 µM (≈ 53.7 µg/mL).

`COC1=C/C(=C\C(=O)C(=O)O)OC(O)=C1`: the inhibitor concentration tested (near solubility limit) in data set [1] and in [2] was 1000 µM in each case. In addition, in [7], the Ki result is reported as “No inhibitory activity”. The compound also showed a solubility in [4] of 1000 µM (≈ 212 µg/mL).

`CCCCCCCc1cc(O)cc(=O)o1`: the inhibitor concentration tested (near solubility limit) in data set [1] and in data set [2] was 200 µM each time. In addition, affinity in data set [5] was put at a Ki of 1100 µM. The solubility in [4] amounted to 200 µM (≈ 42.1 µg/mL).

`CCCCCOC(=O)C(=O)/C=C1\C=C(OC)C=C(O)O1`: the inhibitor concentration tested (near solubility limit) in data set [1] and in [2] was 200 µM in each case. The affinity in data set [5], expressed as Ki, was 410 µM. Moreover, in data set [4], the solubility came to 200 µM (≈ 56.5 µg/mL).

As to `CCCCCCCCCc1cc(O)cc(=O)o1`, the inhibitor concentration tested (near solubility limit) in data set [1] and in data set [2] was 200 µM in each case. The same compound yielded a Ki in [5] of 400 µM. The compound also returned a solubility in data set [4] of 200 µM (≈ 47.7 µg/mL).

As to `CCCCCCCCCCCc1cc(O)cc(=O)o1`, the inhibitor concentration tested (near solubility limit) in [1] and in data set [2] was 200 µM each time. In data set [8], this compound came in with a Ki of 83 µM. Also, the concentration in solution in data set [4] (solubility) was 200 µM (≈ 53.3 µg/mL).

Turning to `CCOC(=O)C(=O)/C=C1\C=C(OC)C=C(O)O1`, the inhibitor concentration tested (near solubility limit) in data set [1] and in [2] was 200 µM each time. This compound showed a Ki in data set [5] of 120 µM. Further, in data set [4], the solubility worked out at 200 µM (≈ 48 µg/mL).

For the compound `CCCCCC(=O)c1c(O)cc(CCCCC)oc1=O`, the inhibitor concentration tested (near solubility limit) in data set [1] and in data set [2] was 25 µM each time. This compound also registered an inhibition constant Ki in data set [6] of 67 µM. Also, the solubility in data set [4] stood at 25 µM (≈ 7.01 µg/mL).

As for `CCCCCCCC(=O)c1c(O)cc(C)oc1=O`, the inhibitor concentration tested (near solubility limit) in data set [1] and in [2] was 200 µM each time. Moreover, affinity in data set [6] was put at a Ki of 400 µM. The solubility in [4] was 200 µM (≈ 50.5 µg/mL).

Regarding `CCCCCc1cc(O)cc(=O)o1`, the inhibitor concentration tested (near solubility limit) in data set [1] and in [2] was 200 µM in each case. In data set [5], this compound came in with a Ki of 1700 µM. The same compound returned a solubility in data set [4] of 200 µM (≈ 36.4 µg/mL).

As for `CCCCCCCCCCCC(=O)c1c(O)cc(CCCCCCCCCCC)oc1=O`, the solubility in data set [9] and in data set [4] was 10 µM (≈ 4.49 µg/mL) in each case. In addition, the inhibitor concentration tested (near solubility limit) in data set [2] was 10 µM.
